The values below come from publication PMC11966289 (ACS Omega, 2025).

Holding throughout (assay type): cell-based
The test system of series [1] is P. falciparum (D6 strain). As to the kind of experiment: In vitro antiplasmodial activity. To be noted: Plasmodium falciparum, D6, 72 h, read-out: P. falciparum (D6 strain) IC50.
Series [2] is described as follows: In vitro cytotoxicity, Neutral Red assay. Conditions: African green monkey, Vero cells.
For series [3], the system named is P. falciparum (W2 strain). The series is described as follows: In vitro antiplasmodial activity. Conditions: Plasmodium falciparum, W2, 72 h, read-out: P. falciparum (W2 strain) IC50. In a few lines:
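Infected erythrocytes (2% hematocrit, 2% parasitemia) in RPMI 1640 with 60 μg/mL amikacin and 10% human serum, exposed to serially diluted test compound under 90% N2/5% CO2/5% O2 at 37 °C for 72 h. Parasite LDH measured with Malstat reagent (30 min, room temperature), then NBT/PES (1 h, dark), stopped with 5% acetic acid, absorbance 650 nm. Triplicates; chloroquine/artemisinin and DMSO controls; IC50 from dose–response.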

The structures appear in SMILES notation.

`CN1CCN(c2nccc(N3CCN(CCCNc4ccnc5cc(Cl)ccc45)CC3)n2)CC1` [Compound 7q, 7-Chloro-N-(3-(4-(2-(4-methylpiperazin-1-yl)pyrimidin-4-yl)piperazin-1-yl)propyl) quinolin-4-amine]: the IC50 – broadly, the concentration needed to halve the response being measured – was found to be 14 nM in series [1] and 17 nM in series [3]. Further, the IC50 at 48 h in series [2] is more than 4.76 µg/mL.
In the same order, the values of `Cc1cc(N2CCN(CCNc3ccnc4cc(Cl)ccc34)CC2)nc(N2CCSCC2)n1` [Compound 7c, 7-Chloro-N-(2-(4-(6-methyl-2-thiomorpholinopyrimidin-4-yl)piperazin-1-yl)ethyl) quinolin-4-amine] are 38 nM, 64 nM and more than 4.76 µg/mL.
The corresponding values for `Cc1cc(Cl)nc(N2CCN(CCNc3ccnc4cc(Cl)ccc34)CC2)n1` [Compound 5a, 7-Chloro-N-(2-(4-(4-chloro-6-methylpyrimidin-2-yl)piperazin-1-yl)ethyl)quinolin-4-amine] are 70 nM, 210 nM and more than 4.76 µg/mL.
With `Cc1cc(Cl)nc(N2CCN(CCCNc3ccnc4cc(Cl)ccc34)CC2)n1` [Compound 5b, 7-Chloro-N-(3-(4-(4-chloro-6-methylpyrimidin-2-yl)piperazin-1-yl)propyl)quinolin-4-amine], the IC50 is 100 nM in series [1] and 350 nM in series [3]. Besides, in series [2], the IC50 at 48 h is more than 4.76 µg/mL.
With `Cc1cc(N2CCN(CCCNc3ccnc4cc(Cl)ccc34)CC2)nc(N2CCCCC2)n1` [Compound 7f, 7-Chloro-N-(3-(4-(6-methyl-2-(piperidin-1-yl)pyrimidin-4-yl)piperazin-1-yl)propyl) quinolin-4-amine], the IC50 in series [1] is 15 nM; in series [3], 34 nM. Also, the half-inhibitory concentration (IC50) at 48 h in series [2] is more than 4.76 µg/mL.
Regarding `Clc1ccc2c(NCCCN3CCN(c4ccnc(N5CCSCC5)n4)CC3)ccnc2c1` [Compound 7n, 7-Chloro-N-(3-(4-(2-thiomorpholinopyrimidin-4-yl)piperazin-1-yl)propyl)quinolin-4-amine], the results for the IC50 in series [1] and in series [3] were 4080 nM and more than 9830 nM, respectively. In series [2], the IC50 at 48 h is more than 4.76 µg/mL.
In the case of `CCN1CCN(c2nccc(N3CCN(CCCNc4ccnc5cc(Cl)ccc45)CC3)n2)CC1` [Compound 7p, 7-Chloro-N-(3-(4-(2-(4-ethylpiperazin-1-yl)pyrimidin-4-yl)piperazin-1-yl)propyl) quinolin-4-amine], the values for the 50% inhibitory concentration (IC50) in series [1] and in series [3] were 13 nM and 20 nM, respectively. For the same compound, in series [2], the IC50 at 48 h is more than 4.76 µg/mL.
For `CCN1CCN(c2nc(C)cc(N3CCN(CCCNc4ccnc5cc(Cl)ccc45)CC3)n2)CC1` [Compound 7j, 7-Chloro-N-(3-(4-(2-(4-ethylpiperazin-1-yl)-6-methylpyrimidin-4-yl)piperazin-1-yl)propyl)quinolin-4-amine], the IC50 is 19 nM in series [1] and 20 nM in series [3]. This compound came in with an IC50 at 48 h in series [2] of more than 4.76 µg/mL.
Turning to `Clc1ccc2c(NCCCN3CCN(c4ccnc(N5CCOCC5)n4)CC3)ccnc2c1` [Compound 7m, 7-Chloro-N-(3-(4-(2-morpholinopyrimidin-4-yl)piperazin-1-yl)propyl)quinolin-4-amine], the IC50 in series [1] is 20 nM; in series [3] it was 34 nM. Also, in series [2], the IC50 at 48 h is more than 4.76 µg/mL.
Take `COc1cccc2c1C(=O)c1c(O)c3c(c(O)c1C2=O)C[C@@](O)(C(=O)CO)C[C@@H]3O[C@H]1C[C@H](N)[C@H](O)[C@H](C)O1` [doxorubicin, reference compound]: the IC50 at 48 h in series [2] was 8600 ± 400 nM.
For `Cc1cc(N2CCN(CCNc3ccnc4cc(Cl)ccc34)CC2)nc(Cl)n1` [Compound 6a, 7-Chloro-N-(2-(4-(2-chloro-6-methylpyrimidin-4-yl)piperazin-1-yl)ethyl)quinolin-4-amine], the figures for the IC50 in series [1] and in series [3] were 79 nM and 500 nM, respectively. The compound further returned an IC50 at 48 h in series [2] of more than 4.76 µg/mL.
Consider `Clc1ccc2c(NCCCN3CCN(c4nccc(Cl)n4)CC3)ccnc2c1` [Compound 5c, 7-Chloro-N-(3-(4-(4-chloropyrimidin-2-yl)piperazin-1-yl)propyl)quinolin-4-amine], for which the IC50 in series [1] came out at 62 nM; in series [3], 230 nM. This compound returned an IC50 at 48 h in series [2] of more than 4.76 µg/mL.
For the compound `Clc1ccc2c(NCCCN3CCN(c4ccnc(Cl)n4)CC3)ccnc2c1` [Compound 6c, 7-Chloro-N-(3-(4-(2-chloropyrimidin-4-yl)piperazin-1-yl)propyl)quinolin-4-amine], the concentration for half-maximal inhibition (IC50) in series [1] is 73 nM; in series [3] it was 420 nM. In series [2], this compound displayed a concentration for half-maximal inhibition (IC50) at 48 h of more than 4.76 µg/mL.
Consider `Cc1cc(N2CCN(CCNc3ccnc4cc(Cl)ccc34)CC2)nc(N2CCOCC2)n1` [Compound 7b, 7-Chloro-N-(2-(4-(6-methyl-2-morpholinopyrimidin-4-yl)piperazin-1-yl)ethyl) quinolin-4-amine], for which the IC50 came to 95 nM in series [1] and 49 nM in series [3]. Also, the IC50 at 48 h in series [2] was more than 4.76 µg/mL.
In the same order, the values of `C[C@@H]1CC[C@H]2[C@@H](C)C(=O)O[C@@H]3O[C@@]4(C)CC[C@@H]1[C@]32OO4` [ART, artemisinin, reference compound] are 19 nM, 28.1 nM and more than 4.76 µg/mL.
As for `Cc1cc(N2CCN(CCCNc3ccnc4cc(Cl)ccc34)CC2)nc(Cl)n1` [Compound 6b, 7-Chloro-N-(3-(4-(2-chloro-6-methylpyrimidin-4-yl)piperazin-1-yl)propyl)quinolin-4-amine], the IC50 in series [1] worked out at 66 nM; in series [3], 200 nM. This compound also showed an IC50 at 48 h in series [2] of more than 4.76 µg/mL.
As for `Cc1cc(N2CCN(CCCNc3ccnc4cc(Cl)ccc34)CC2)nc(N2CCOCC2)n1` [Compound 7g, 7-Chloro-N-(3-(4-(6-methyl-2-morpholinopyrimidin-4-yl)piperazin-1-yl)propyl) quinolin-4-amine], the IC50 in series [1] was determined as 15 nM; in series [3] it was 43 nM. In addition, the IC50 at 48 h in series [2] was more than 4.76 µg/mL.
The corresponding values for `Cc1cc(N2CCN(CCNc3ccnc4cc(Cl)ccc34)CC2)nc(N2CCCC2)n1` [Compound 7d, 7-Chloro-N-(2-(4-(6-methyl-2-(pyrrolidin-1-yl)pyrimidin-4-yl)piperazin-1-yl)ethyl) quinolin-4-amine] are 13 nM, 20 nM and more than 4.76 µg/mL.
The corresponding values for `Clc1ccc2c(NCCCN3CCN(c4ccnc(N5CCCCC5)n4)CC3)ccnc2c1` [Compound 7l, 7-Chloro-N-(3-(4-(2-(piperidin-1-yl)pyrimidin-4-yl)piperazin-1-yl)propyl)quinolin-4-amine] are 14 nM, 31 nM and more than 4.76 µg/mL.
Turning to `Cc1cc(N2CCN(CCNc3ccnc4cc(Cl)ccc34)CC2)nc(N2CCCCC2)n1` [Compound 7a, 7-Chloro-N-(2-(4-(6-methyl-2-(piperidin-1-yl)pyrimidin-4-yl)piperazin-1-yl)ethyl) quinolin-4-amine], the values for the IC50 in series [1] and in series [3] were 32 nM and 40 nM, respectively. In series [2], this compound displayed an IC50 at 48 h of more than 4.76 µg/mL.
On to `Cc1cc(N2CCN(CCCNc3ccnc4cc(Cl)ccc34)CC2)nc(N2CCN(C)CC2)n1` [Compound 7k, 7-Chloro-N-(3-(4-(6-methyl-2-(4-methylpiperazin-1-yl)pyrimidin-4-yl)piperazin-1-yl)propyl)quinolin-4-amine], for which the IC50 in series [1] is 19 nM; in series [3], 22 nM. In series [2], the IC50 at 48 h is more than 4.76 µg/mL.
